Hits are enriched below; roughly 11% of the tested compounds scored in any of these assays.
SF1 activator: activates the human nuclear receptor SF-1. 65,000 tested, 1.9% active. activation, % at 10 µM. AID 522. Q13285. CHO-K1 Gal4-SF-1 LBD luciferase reporter; % increase over DMSO SF-1-specific signal;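 active = activation above the mean activation of all tested compounds plus 3 SD, cut at about 50% in these data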
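Test system: CHO-K1 cells co-transfected with Gal4 DBD–human SF-1 LBD, 5xGal4 luciferase reporter. Quantity: 4,000 cells per well. Compound: 10 µM only. Incubation: compound added 1 h post-seeding, 20 h exposure at 37 °C, 5% CO2. Detection: SteadyLite luciferase luminescence. Replication: one test per compound.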
Htt clearance: mutant huntingtin protein clearance; 47,000 tested, 0.42% active; HeLa Exon1htt(103Q)mCFP, aggregate imaging; zero = plate's median compound well; AID 853; inhibition, % at 1.5 µM;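 active = inhibition of aggregate fluorescence above about 70%, also judged a hit by eye on the cell image, limit read from the data, passing the limit was not always enough; inconclusive = no rule stated for this call; inactive = not judged a hit on image review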;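 also: cells exposed to compound for three days before fixation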
M1 ag: M1 muscarinic receptor agonism; B-score at 10 µM; 64,000 tested, 3% active; AID 626; CHO-M1 cells, Fluo-4 calcium fluorescence, agonist mode; hits give high values;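 active = fluorescence rise, raw or as B-score row- and column-corrected plate score, outside the 99.7% band of its plate's samples, either direction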
RORA act: activators of human nuclear receptor RORA | 65,000 tested, 1.5% active | P35398 | activation, % at 10 µM | CHO-K1 Gal4-RORA LBD luciferase reporter, luminescence; percent increase over mock-subtracted basal signal;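 active = activation above the mean of all tested compounds plus 3 SD, cut at about 49% in these data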;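 also: 0% = DMSO-treated RORA cells and 100% = added signal equal to DMSO minus mock-transfected cells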
M1 antag: antagonists of rat M1 muscarinic receptor. P08482. CHO-M1 cells, Fluo-4 calcium, ACh EC80 antagonist mode; hits give low values. B-score at 10 µM. 64,000 tested, 3.4% active. AID 628;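 active = calcium fluorescence response, raw or row-and-column corrected B-score, differing from the plate sample mean either way at a set confidence level, mostly lower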
Target sequence (P08482 whole entry, looked up): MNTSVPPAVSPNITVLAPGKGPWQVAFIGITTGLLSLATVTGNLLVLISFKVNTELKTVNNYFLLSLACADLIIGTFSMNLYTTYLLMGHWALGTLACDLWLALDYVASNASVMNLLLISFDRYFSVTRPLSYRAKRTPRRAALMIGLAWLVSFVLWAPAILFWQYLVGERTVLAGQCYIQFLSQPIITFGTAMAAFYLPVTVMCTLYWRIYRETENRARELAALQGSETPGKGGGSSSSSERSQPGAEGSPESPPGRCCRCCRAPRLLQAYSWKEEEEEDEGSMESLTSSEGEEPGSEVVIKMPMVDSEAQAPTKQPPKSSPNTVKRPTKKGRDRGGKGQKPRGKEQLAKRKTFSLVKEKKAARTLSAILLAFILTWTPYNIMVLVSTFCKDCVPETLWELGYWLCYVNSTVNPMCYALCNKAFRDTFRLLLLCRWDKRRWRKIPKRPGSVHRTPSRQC
D1 allo mod: D1 dopamine receptor (human) allosteric modulation; P21728; HEK293 D1, CRE-luciferase, dopamine EC30 potentiation; actives deviate in either direction; B-score at 10 µM; 58,000 tested, 5.9% active; AID 641;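 active = luminescence count or its row- and column-corrected plate score outside the 99.7% band of the plate's sample wells, on either side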
M1 ag confirm: confirmation of rat M1 muscarinic receptor agonists | shares compounds with M1 ag | CHO-M1 cells, Fluo-4 calcium fluorescence, agonist mode; actives lie on both sides | fluorescence change (max-min) at 10 µM | 1,700 tested, 19% active | AID 1488;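 active = fluorescence change differs from the solvent-only DMSO control mean at a set confidence level in both duplicate runs; inconclusive = differs from solvent-only control mean in just one of two runs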;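 also: an EC20 dose of acetylcholine follows compound addition during the same imaging run; raw fluorescence intensity difference in instrument units with no normalization to controls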
M4 agonist ctr: counter-screen for M1 agonists: activity at rat M4 receptor | shares compounds with M1 ag | fluorescence change (max-min) at 10 µM | CHO M4/Gqi5 cells, Fluo-4 calcium fluorescence, agonist mode; actives lie on both sides | 1,700 tested, 9% active;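 active = fluorescence change differing from the plate's solvent-only control wells at 99.7% confidence in both duplicates, whether higher or lower; inconclusive = differs from solvent controls in only one of two duplicates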
* hit, by the source's call; ? = inconclusive; nt = no result given.

SMILES	SF1 activator	Htt clearance	M1 ag	RORA act	M1 antag	D1 allo mod	M1 ag confirm	M4 agonist ctr
COc1cc(N)ccc1Cc1ccc(N)cc1OC	-12	11	3.7*	-9	1.1	-0.4	-19	-27
CCSc1nnc(NC(=O)c2ccccn2)s1	-55	nt	11*	-15	-0.11	-5.8*	?	-60
COc1ccc(C2N(c3cc(Cl)ccc3OC)C(=O)C3CCCN32)cc1 (configuration not stated)	-6	nt	0.47	2	0.39	-0.18	nt	nt
CC1CCCCN1S(=O)(=O)c1ccc(S(=O)(=O)NCCc2ccncc2)cc1 (configuration not stated)	nt	-13	nt	nt	nt	nt	nt	nt
COc1cccc(NC(=O)c2ccccc2NS(C)(=O)=O)c1	14	-12	-0.37	-2	-0.0055	nt	nt	nt
C[C@H](NC(=O)NCc1cccs1)C(=O)O	-13	-6	-0.21	6	0.15	0.39	nt	nt
Cc1ccccc1S(=O)(=O)Cc1ccc(C(=O)N2CCN(c3cccc(C)c3C)CC2)o1	-82	nt	9.7*	-44	-0.63	-4.3	?	-31
COCc1cc(=O)[nH]c(Nc2nc3ccccc3o2)n1	-7	5	1.6	15	0.89	0.0098	nt	nt
COCCNC(=O)C(c1ccc(C)o1)N(CC1CCCO1)C(=O)Cn1nnc2ccccc21 (configuration not stated)	3	-20	1.9*	-10	-0.031	nt	?	-50
CC(C)N(C(=O)CN(C#N)c1nc(N(C)C)nc(N(C)C)n1)c1ccccc1	-4	nt	-3.2*	-23	-0.7	0.74	-11	-14
O=C(c1cccc(S(=O)(=O)N2CCCC2)c1)c1nnc(-c2ccncc2)o1	-6	nt	-1.8	-17	-1.4	0.94	nt	nt
C=CCn1c(-c2ccc(OC)cc2)nc2ccccc21	41	-31	0.19	42	-0.032	-1.7	nt	nt
Cc1nc2cc(C(F)(F)F)ccc2n1C1CCN(CC(=O)NC(C)(C)C)CC1	-16	22	0.92	-9	-0.21	-0.95	nt	nt
Cc1cccc(Cn2c(=O)c3c(nc4n3CCN4Cc3ccco3)n(C)c2=O)c1	-12	nt	-0.55	8	0.19	-0.25	nt	nt
CN1CCN(CC#CCC(O)(c2ccccc2)C2CCCC2)CC1 (configuration not stated)	5	-5	1.1	-3	-1.5	-2.1	nt	nt
CCOC(=O)C1=C2SCCN2C(=O)C(C#N)C1(C)C (configuration not stated)	4	37	3.5*	14	-0.19	-0.44	-16	-14
CCOC(=O)c1[nH]c2cc(OC)c(OC)cc2c1NC(=O)C(C)N1CCN(Cc2ccccc2)CC1 (configuration not stated)	-12	nt	3.8*	-21	-4.3*	1.9	?	-31
Cc1cc2cc(CCNC(=O)c3ccc(S(=O)(=O)N4CCOCC4)cc3)c(=O)[nH]c2cc1C	10	nt	6.7*	17	-1.9	-0.85	?	-67
O=C(c1ccc(Cn2c(=O)[nH]c3ccccc3c2=O)cc1)N1CCN(c2ccccn2)CC1	9	nt	3.8*	1	-1	-0.52	-7.7	-20
CCN1CC=C2C(C#N)=C(N)C(C#N)(C#N)[C@H](c3cccc(OC)c3OC)[C@H]2C1	-2	nt	271*	-13	-1.8	-2.1	307*	?
CCOC1(OCC)N=C(N)C2(C#N)C(c3ccc(NC(C)=O)cc3)C12C#N (configuration not stated)	12	nt	0.44	-3	-0.6	-0.28	nt	nt
O=C(O)c1ccc(S(=O)(=O)NC2CCCc3ccccc32)cc1 (configuration not stated)	-3	34	2.9*	-9	0.33	-0.038	?	?
COc1ccc(-c2cn3cc(C)ccc3n2)cc1OC	20	nt	2.2*	-13	0.33	-6.5*	?	?
CCC(=O)c1cc(F)c(N2CCN(C(=O)Cc3ccccc3)CC2)cc1C	-7	nt	2.7*	-6	-1.2*	-0.58	2.7	-26
COc1ccccc1S(=O)(=O)Cc1ccc(C(=O)N2CCCC2)o1	4	55	-0.99	13	0.21	0.23	nt	nt
O=C(CN(c1ccc(Cl)cc1)S(=O)(=O)c1ccccc1)N1CCN(c2ccccc2)CC1	nt	-14	nt	nt	nt	nt	nt	nt

Screens (PubChem BioAssay)
